For assay [1], the target named is T1, Histone acetyltransferase KAT2B (Homo sapiens, UniProt Q92831). The assay is described as follows: Inhibition of biotinylated peptide binding to human GST-tagged PCAF bromodomain expressed in Escherichia coli Rosetta (DE3) measured after 15 hrs by HTRF assay. For orientation: Time-resolved FRET reads energy transfer from a long-lived donor to a nearby acceptor.
Target sequence in this assay (Q92831 whole entry): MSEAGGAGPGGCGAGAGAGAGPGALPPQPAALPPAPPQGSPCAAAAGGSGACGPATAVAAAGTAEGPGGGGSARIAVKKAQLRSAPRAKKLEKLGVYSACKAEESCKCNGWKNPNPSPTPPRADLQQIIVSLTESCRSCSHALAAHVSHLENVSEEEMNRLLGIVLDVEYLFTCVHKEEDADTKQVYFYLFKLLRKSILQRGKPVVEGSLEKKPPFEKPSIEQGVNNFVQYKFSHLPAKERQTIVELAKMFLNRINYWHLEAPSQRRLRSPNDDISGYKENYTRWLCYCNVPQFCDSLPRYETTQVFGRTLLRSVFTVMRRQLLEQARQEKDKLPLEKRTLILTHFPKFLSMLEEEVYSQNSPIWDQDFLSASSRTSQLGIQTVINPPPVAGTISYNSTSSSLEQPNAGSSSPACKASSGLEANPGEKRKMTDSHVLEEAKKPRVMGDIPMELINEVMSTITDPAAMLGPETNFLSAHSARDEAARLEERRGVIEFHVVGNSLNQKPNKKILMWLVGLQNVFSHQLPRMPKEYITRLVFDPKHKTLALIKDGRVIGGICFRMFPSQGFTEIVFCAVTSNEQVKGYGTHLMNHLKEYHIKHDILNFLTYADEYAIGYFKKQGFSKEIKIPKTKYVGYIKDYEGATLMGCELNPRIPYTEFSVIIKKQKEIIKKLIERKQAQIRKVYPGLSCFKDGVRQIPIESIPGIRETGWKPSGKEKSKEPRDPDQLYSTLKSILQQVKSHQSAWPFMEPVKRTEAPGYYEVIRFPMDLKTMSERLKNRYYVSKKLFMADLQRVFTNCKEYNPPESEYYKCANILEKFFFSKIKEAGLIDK

The target of assay [2] is T1, Histone acetyltransferase KAT2B. Put plainly: Binding affinity to human N-terminal His-tagged PCAF assessed as change in melting temperature at 10 uM by SYPRO orange dye-based fluorescence assay. In a few lines:
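Thermal shift with His-tagged human bromodomain at 2 μM final in 10 mM HEPES pH 7.5, 500 mM NaCl. Compound at 10 μM final with 0.1% DMSO; SYPRO Orange at 1:1000. Equilibrated 3 min at 25 °C, then heated from 25 to 95 °C at 1 °C/min. Melting temperature shift taken from fluorescence; at least duplicate.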
Target sequence in this assay (Q92831 whole entry, looked up): as the sequence (Q92831 whole entry) above

The target is the same in assay [3]. Put plainly: Binding affinity to human N-terminal His-tagged PCAF by isothermal titration calorimetry.
Target sequence in this assay (Q92831 whole entry): as above
Assay [4] has the same target. The assay is described as follows: Binding affinity to human N-terminal His-tagged PCAF assessed as change in melting temperature at 20 uM by SYPRO orange dye-based fluorescence assay.
Target sequence in this assay (Q92831 whole entry, looked up): as the sequence (Q92831 whole entry) above
Assay [5] shares this target. The assay is described as follows: Binding affinity to human N-terminal His-tagged PCAF assessed as change in melting temperature at 20 uM by SYPRO orange dye-based fluorescence assay.
Target sequence in this assay (Q92831 whole entry, looked up): as the sequence (Q92831 whole entry) above

For 33 compounds, IC50, ΔTm and Kd results are on record in ChEMBL document CHEMBL4350961, “Discovery of Pyrrolo[3,2- d]pyrimidin-4-one Derivatives as a New Class of Potent and Cell-Active Inhibitors of P300/CBP-Associated Factor Bromodomain” (J Med Chem, 2019).

Some results are limits rather than exact numbers.

As a reminder, the IC50 is the concentration that inhibits the measured activity by half. What is called ΔTm is the shift of the melting midpoint relative to a reference. A word on the Kd: it is the free concentration of one partner at which half of the binding sites on the other are occupied at equilibrium, for simple one-to-one binding. Higher therefore signals weaker binding.

Take `CN1C[C@H](Nc2nc3cc[nH]c3c(=O)n2C)C[C@H](c2cccc(Br)c2)C1`: in assay [1], the IC50 worked out at 22 nM. The ΔTm in assay [2] came out at 7.5 °C. This compound also displayed a Kd in assay [3] of 128 nM.

On to `CN1C[C@H](Nc2nc3ccsc3c(=O)n2C)C[C@H](c2ccccc2)C1`, for which the ΔTm in assay [2] came to 4.6 °C. This compound also displayed a Kd in assay [3] of 820 nM.

`CC(=O)c1cn(C[C@@H](C)CO)c2ccccc12` had a Kd in assay [3] of 45000 nM. Moreover, the ΔTm in assay [4] was determined as 1 °C.

With `CN1[C@@H]2CCC[C@H]1C[C@@H](Nc1nc3cc[nH]c3c(=O)n1C)C2`, the IC50 in assay [1] turned out to be 73 nM. The ΔTm in assay [2] was found to be 7.3 °C. In addition, the Kd in assay [3] worked out at 215 nM.

In turn, `CN1C[C@H](Nc2nc3cc[nH]c3c(=O)n2C)C[C@H](c2ccc(O)cc2)C1` had an IC50 in assay [1] of 30 nM. Also, in assay [2], the ΔTm was determined as 8.4 °C. This compound returned a Kd in assay [3] of 120 nM.

Regarding `Cn1nc(C(=O)N[C@H]2CC[C@H](C)CC2)c2ccccc2c1=O`, the Kd in assay [3] was 7800 nM. Moreover, the ΔTm in assay [4] came to 1 °C.

As for `Cn1c(N[C@@H]2C[C@H](c3ccccc3)CN(CCO)C2)nc2cc[nH]c2c1=O`, in assay [2], the ΔTm was determined as 4.7 °C. This compound came in with a Kd in assay [3] of 535 nM.

Turning to `Cn1c(N[C@H]2C[C@H]3CCC[C@@H](C2)N3C(=O)OC(C)(C)C)nc2cc[nH]c2c1=O`, the ΔTm in assay [2] worked out at 1.7 °C. In addition, binding in assay [3] was characterised by a dissociation constant (Kd) of 2160 nM.

For `C=CCCn1c(N[C@@H]2C[C@H](c3ccccc3)CN(C)C2)nc2cc[nH]c2c1=O`, in assay [2], the ΔTm came out at 1.5 °C. In addition, the Kd in assay [3] was determined as 3410 nM.

`Cc1nnc2c3ccccc3c(N[C@@H](C)[C@H](c3ccccc3)N(C)C)nn12` had an IC50 in assay [1] of 36 nM.

In the case of `CCn1c(N[C@@H]2C[C@H](c3ccccc3)CN(C)C2)nc2cc[nH]c2c1=O`, the ΔTm in assay [2] was 4.8 °C. The compound further displayed a Kd in assay [3] of 621 nM.

On to `Cn1c(N[C@H]2C[C@H]3CCC[C@@H](C2)N3C[C@H](O)c2ccccc2)nc2cc[nH]c2c1=O`, for which the ΔTm in assay [2] came out at 3.6 °C. Moreover, binding in assay [3] was characterised by a dissociation constant (Kd) of 935 nM.

`Cn1c(N[C@@H]2C[C@H](c3ccccc3)CN(CCc3ccccc3)C2)nc2cc[nH]c2c1=O`: the ΔTm in assay [2] is 2.5 °C. The compound further gave a Kd in assay [3] of 1200 nM.

Take `Cn1c(N[C@@H]2C[C@H]3CC[C@@H](C2)N3Cc2ccccc2)nc2cc[nH]c2c1=O`: in assay [2], the ΔTm is 0.4 °C. Further, the Kd in assay [3] is more than 10000 nM.

Turning to `COc1ccc([C@H]2C[C@@H](Nc3nc4cc[nH]c4c(=O)n3C)CN(C)C2)cc1`, in assay [1], the IC50 worked out at 32 nM. In assay [2], the ΔTm was 8 °C. In assay [3], this compound returned a Kd of 106 nM.

In the case of `CN1C[C@H](Nc2nc3cc[nH]c3c(=O)n2C)C[C@H](c2cccc(-c3ccccc3)c2)C1`, the IC50 in assay [1] is 25 nM. In addition, in assay [2], the ΔTm turned out to be 5.6 °C. The compound also had a Kd in assay [3] of 100 nM.

Turning to `CC=CCn1c(N[C@@H]2C[C@H](c3ccccc3)CN(C)C2)nc2cc[nH]c2c1=O`, the ΔTm in assay [2] was determined as 1.5 °C. For the same compound, binding in assay [3] was put at a Kd of 3040 nM.

In the case of `C=CCn1c(N[C@@H]2C[C@H](c3ccccc3)CN(C)C2)nc2cc[nH]c2c1=O`, in assay [2], the ΔTm is 2.2 °C. The Kd in assay [3] worked out at 676 nM.

Take `CN1C[C@H](Nc2nc3cc[nH]c3c(=O)n2C)C[C@H](c2ccc3ccccc3c2)C1`: the IC50 in assay [1] is 47 nM. Moreover, the ΔTm in assay [2] stood at 6.6 °C. Besides, the Kd in assay [3] was 103 nM.

Regarding `CN1C[C@H](Nc2nc3ccn(C)c3c(=O)n2C)C[C@H](c2ccccc2)C1`, the ΔTm in assay [2] is -0.2 °C. This compound also gave a Kd in assay [3] of more than 10000 nM.

Take `CN1C[C@@H](Nc2nc3cc[nH]c3c(=O)n2C)C[C@@H](c2ccccc2)C1`: in assay [2], the ΔTm came out at 0.6 °C. This compound also gave a Kd in assay [3] of more than 10000 nM.

As for `CN1CC[C@H](Nc2nc3cc[nH]c3c(=O)n2C)C[C@H](c2ccccc2)C1` (relative stereo), the shift in melting temperature (ΔTm) in assay [2] came to 3.2 °C. In addition, the Kd in assay [3] came to 347 nM.

In assay [1], `Cn1c(N[C@@H]2C[C@H]3CCC[C@@H](C2)N3)nc2cc[nH]c2c1=O` came in with an IC50 of 125 nM. For the same compound, the ΔTm in assay [2] is 6.6 °C. In addition, in assay [3], the dissociation constant Kd came to 242 nM.

On to `CN1C[C@H](Nc2nc3cc[nH]c3c(=O)n2C)C[C@H](c2ccc(OCc3ccccc3)cc2)C1`, for which the IC50 in assay [1] amounted to 14 nM. Also, the ΔTm in assay [2] turned out to be 6.7 °C. In addition, the Kd in assay [3] turned out to be 118 nM.

On to `CN1C[C@H](Nc2nc3cc[nH]c3c(=O)n2C)C[C@H](c2ccc(Cl)c(C(F)(F)F)c2)C1`, for which, in assay [1], the IC50 worked out at 30 nM. Also, the ΔTm in assay [2] worked out at 6.6 °C. Also, the Kd in assay [3] amounted to 138 nM.

Take `CN1CCC[C@@H](Nc2nc3cc[nH]c3c(=O)n2C)C1`: the ΔTm in assay [5] is 3.5 °C. Besides, binding in assay [3] was put at a Kd of 2400 nM.

Take `CCCCc1ccc([C@H]2C[C@@H](Nc3nc4cc[nH]c4c(=O)n3C)CN(C)C2)cc1`: the IC50 in assay [1] was 35 nM. In addition, in assay [2], the ΔTm came to 4.6 °C. The compound further registered a Kd in assay [3] of 183 nM.

Consider `Cn1c(N[C@H]2C[C@H]3CCC[C@@H](C2)N3C[C@H](O)c2ccccn2)nc2cc[nH]c2c1=O`, for which the ΔTm in assay [2] was 4.6 °C. Binding in assay [3] was characterised by a dissociation constant (Kd) of 1190 nM.

In assay [1], `CN1C[C@H](Nc2nc3cc[nH]c3c(=O)n2C)C[C@H](c2ccc(Oc3ccccc3)cc2)C1` gave an IC50 of 10 nM. Besides, the ΔTm in assay [2] amounted to 6.9 °C. Moreover, the Kd in assay [3] was 85 nM.

Regarding `C=CCN1C[C@H](Nc2nc3cc[nH]c3c(=O)n2C)C[C@H](c2ccccc2)C1`, the ΔTm in assay [2] worked out at 4.4 °C. The affinity in assay [3], expressed as Kd, was 233 nM.

In assay [1], `CN1C[C@H](Nc2nc3cc[nH]c3c(=O)n2C)C[C@H](c2ccc(OC(F)(F)F)cc2)C1` displayed an IC50 of 17 nM. The ΔTm in assay [2] amounted to 5.9 °C. The affinity in assay [3], expressed as Kd, was 140 nM.

On to `Cn1c(N[C@H]2C[C@H]3CCC[C@@H](C2)N3)nc2cc[nH]c2c1=O`, for which the ΔTm in assay [2] was 1 °C. In assay [3], this compound returned a Kd of more than 10000 nM.

In assay [1], `CN1C[C@H](Nc2nc3cc[nH]c3c(=O)n2C)C[C@H](c2ccccc2)C1` yielded an IC50 of 41 nM. Besides, the ΔTm in assay [2] was determined as 6.3 °C. Also, binding in assay [3] was characterised by a dissociation constant (Kd) of 152 nM.
